Reference: ChEMBL document CHEMBL1828575, “Design, synthesis and antiproliferative activities of biarylolefins based on polyhydroxylated and carbohydrate scaffolds” (Eur J Med Chem, 2011)

Experiments:
Format in all cases: functional
DU-145 = experiment: Cytotoxicity against human DU145 cells assessed as cellular growth at 10 uM after 48 hrs by SRB assay
Summary of the method: (§1)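 NCI60 single-dose screen of cells in RPMI 1640 with 5% FBS and 2 mM L-glutamine, preincubated 24 h at 37 °C, 5% CO₂. Cells were then exposed 48 h to compound added from DMSO stock. TCA-fixed, stained with 0.4% SRB in 1% acetic acid, dye solubilised in 10 mM Tris base and read at 515 nm. Growth is given as percent of untreated control.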

SF-268 [1] = experiment: Cytotoxicity against human SF268 cells assessed as cellular growth at 10 uM after 48 hrs by SRB assay
Summary of the method: (§2)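 NCI-60 panel lines grown in RPMI 1640 with 5% FBS and 2 mM L-glutamine. Plated at 5000–40,000 cells/well and preincubated 24 h at 37 °C, 5% CO₂, with time-zero plates fixed in TCA. Compounds, dissolved in DMSO and diluted in medium, were applied for 48 h. Cells were TCA-fixed (10% final for adherent, 16% for suspension) and stained with 0.4% SRB in 1% acetic acid. Dye was solubilised in 10 mM Tris base and read at 515 nm; growth was expressed as a percentage of untreated control.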

HL-60(TB) [2] = experiment: Cytotoxicity against human HL-60(TB) cells assessed as cellular growth at 10 uM after 48 hrs by SRB assay
K562 = experiment: Cytotoxicity against human K562 cells assessed as cellular growth at 10 uM after 48 hrs by SRB assay; summary of the method: as §1
SR = experiment: Cytotoxicity against human SR cells assessed as cellular growth at 10 uM after 48 hrs by SRB assay; summary of the method: as §2
NCI-H460 = experiment: Cytotoxicity against human NCI-H460 cells assessed as cellular growth at 10 uM after 48 hrs by SRB assay; summary of the method: as §2
NCI-H226 = experiment: Cytotoxicity against human NCI-H226 cells assessed as cellular growth at 10 uM after 48 hrs by SRB assay; summary of the method: as §2
SNB-75 = experiment: Cytotoxicity against human SNB75 cells assessed as cellular growth at 10 uM after 48 hrs by SRB assay; summary of the method: as §2
U-251 = experiment: Cytotoxicity against human U251 cells assessed as cellular growth at 10 uM after 48 hrs by SRB assay; summary of the method: as §2
M14 = experiment: Cytotoxicity against human M14 cells assessed as cellular growth at 10 uM after 48 hrs by SRB assay; summary of the method: as §1
UACC-257 = experiment: Cytotoxicity against human UACC257 cells assessed as cellular growth at 10 uM after 48 hrs by SRB assay; summary of the method: as §2
OVCAR-3 = experiment: Cytotoxicity against human OVCAR3 cells assessed as cellular growth at 10 uM after 48 hrs by SRB assay; summary of the method: as §2
NCI/ADR-RES = experiment: Cytotoxicity against human NCI/ADR-RES cells assessed as cellular growth at 10 uM after 48 hrs by SRB assay; summary of the method: as §2
786-0 = experiment: Cytotoxicity against human 786-0 cells assessed as cellular growth at 10 uM after 48 hrs by SRB assay; summary of the method: as §1
ACHN = experiment: Cytotoxicity against human ACHN cells assessed as cellular growth at 10 uM after 48 hrs by SRB assay; summary of the method: as §1
TK-10 = experiment: Cytotoxicity against human TK10 cells assessed as cellular growth at 10 uM after 48 hrs by SRB assay; summary of the method: as §2
UO-31 [3] = experiment: Cytotoxicity against human UO31 cells assessed as cellular growth at 10 uM after 48 hrs by SRB assay; summary of the method: as §2
KM12 = experiment: Antitumor activity against human KM12 cells after 48 hrs by SRB assay; conditions: KM12, 48 h
Summary of the method: (§3)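 NCI60 panel in RPMI 1640 with 5% FBS and 2 mM L-glutamine. Cells were plated at 5000–40,000/well by doubling time, held 24 h, then time-zero plates were TCA-fixed. Five concentrations (10-fold or half-log dilutions of DMSO stocks) were applied for 48 h at 37 °C, 5% CO2. Cells were fixed with cold TCA (10% final adherent, 16% suspension) and stained with 0.4% SRB. Bound dye was dissolved in 10 mM Tris and read at 515 nm. GI50, TGI and LC50 were calculated per line.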

T47D = experiment: Antitumor activity against human T47D cells after 48 hrs by SRB assay
Summary of the method: (§4)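 NCI60 panel cells grown in RPMI 1640 with 5% FBS and 2 mM L-glutamine, plated at 5000–40,000 cells/well and preincubated 24 h at 37 °C, 5% CO₂. Compound was added from DMSO at five concentrations, 10-fold or 1/2 log dilutions, then incubated 48 h.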

UO-31 [4] = experiment: Antitumor activity against human UO31 cells after 48 hrs by SRB assay; conditions: UO-31, 48 h; summary of the method: as §4
UACC-62 = experiment: Antitumor activity against human UACC62 cells after 48 hrs by SRB assay; conditions: UACC-62, 48 h; summary of the method: as §4
HL-60(TB) [5] = experiment: Antitumor activity against human HL-60(TB) cells after 48 hrs by SRB assay; conditions: HL-60, 48 h
Summary of the method: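 NCI60 screen: cells grown in RPMI 1640 with 5% FBS and 2 mM L-glutamine, plated at 5000–40,000 cells/well by doubling time, preincubated 24 h at 37 °C with 5% CO2. Compounds were diluted from DMSO stocks and given for 48 h, at five concentrations for dose response. A time-zero plate was TCA-fixed. Cells were TCA-fixed, stained with 0.4% SRB and read at 515 nm, with growth expressed relative to untreated controls.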

CCRF-CEM = experiment: Antitumor activity against human CCRF-CEM cells after 48 hrs by SRB assay; summary of the method: as §3
HT-29 = experiment: Antiproliferative activity against human HT-29 cells after 48 hrs by SRB assay; conditions: HT-29, 48 h; summary of the method: as §3
SF-268 [6] = experiment: Antitumor activity against human SF268 cells after 48 hrs by SRB assay; conditions: SF-268, 48 h; summary of the method: as §3
[7] = read-out: LC50 (the source's name)
[8] = read-out: pLC50 (the source's name) (converted)

## COc1ccc(/C(=C2/O[C@@H]([C@H]3COC(C)(C)O3)[C@H]3OC(C)(C)O[C@@H]23)c2cc(OC)c(OC)c(OC)c2)cc1O
DU-145
  Activity: 34.8%
SF-268 [1]
  Activity: 36.3%
HL-60(TB) [2]
  Activity: 20.71%
K562
  Activity: 24.28%
SR
  Activity: 25.4%
NCI-H460
  Activity: 79.36%
NCI-H226
  Activity: 107.94%
SNB-75
  Activity: 6.11%
U-251
  Activity: 46.2%
M14
  Activity: 7.95%
UACC-257
  Activity: 107.04%
OVCAR-3
  Activity: 48%
NCI/ADR-RES
  Activity: 10.1%
786-0
  Activity: 100.71%
ACHN
  Activity: 44.73%
TK-10
  Activity: 109.18%
UO-31 [3]
  Activity: 49.1%
KM12
  GI50: 3.99 µM
  LC50: > 100 µM
  TGI: > 100 µM
T47D; read-out: GI50
  GI50: 2.51 µM
T47D; [7]
  CC50: > 100 µM
T47D; read-out: TGI
  TGI: > 100 µM
T47D; read-out: pGI50 (converted)
  GI50: 25.1 µM
T47D; [8]
  CC50: > 100 µM
T47D; read-out: pTGI (converted)
  TGI: > 100 µM
UO-31 [4]; read-out: GI50
  GI50: 7.53 µM
UO-31 [4]; [7]
  CC50: > 100 µM
UO-31 [4]; read-out: TGI
  TGI: 77.8 µM
UO-31 [4]; read-out: pGI50 (converted)
  GI50: 7.59 µM
UO-31 [4]; [8]
  CC50: > 100 µM
UO-31 [4]; read-out: pTGI (converted)
  TGI: 77.6 µM
UACC-62; read-out: GI50
  GI50: 5.79 µM
UACC-62; [7]
  CC50: > 100 µM
UACC-62; read-out: TGI
  TGI: > 100 µM
UACC-62; read-out: pGI50 (converted)
  GI50: 57.5 µM
UACC-62; [8]
  CC50: > 100 µM
UACC-62; read-out: pTGI (converted)
  TGI: > 100 µM
HL-60(TB) [5]; read-out: GI50
  GI50: 3.39 µM
HL-60(TB) [5]; [7]
  CC50: > 100 µM
HL-60(TB) [5]; read-out: TGI
  TGI: 23.3 µM
HL-60(TB) [5]; read-out: pGI50 (converted)
  GI50: 3.39 µM
HL-60(TB) [5]; [8]
  CC50: > 100 µM
HL-60(TB) [5]; read-out: pTGI (converted)
  TGI: 23.4 µM
CCRF-CEM; read-out: GI50
  GI50: 3.75 µM
CCRF-CEM; [7]
  CC50: > 100 µM
CCRF-CEM; read-out: TGI
  TGI: > 100 µM
CCRF-CEM; read-out: pGI50 (converted)
  GI50: 3.72 µM
CCRF-CEM; [8]
  CC50: > 100 µM
CCRF-CEM; read-out: pTGI
  TGI: > 100 µM
HT-29
  LC50 (50% net cell kill): > 100 µM
HT-29; read-out: GI50
  GI50: 3.99 µM
HT-29; read-out: TGI
  TGI: > 100 µM
HT-29; read-out: pGI50 (converted)
  GI50: 3.98 µM
HT-29; [8]
  CC50: > 100 µM
HT-29; read-out: pTGI (converted)
  TGI: > 100 µM
SF-268 [6]
  LC50 (concentration killing 50% of cells relative to time zero): > 100 µM
SF-268 [6]; read-out: GI50
  GI50: 6.95 µM
SF-268 [6]; read-out: TGI
  TGI: 31.4 µM
SF-268 [6]; read-out: pGI50 (converted)
  GI50: 6.92 µM
SF-268 [6]; [8]
  CC50: > 100 µM
SF-268 [6]; read-out: pTGI (converted)
  TGI: 31.6 µM
